# Results of several laboratories.
# rep main protease: Replicase polyprotein 1ab, main protease (rep, Porcine epidemic diarrhea virus, UniProt P0C6Y4)
# SLC6A4: Sodium-dependent serotonin transporter (SLC6A4, Homo sapiens, UniProt P31645)
Structure (SMILES),target,assay,setting,measurement,result
C1=C/COCc2cc(ccc2OCCN2CCCC2)Nc2nccc(n2)-c2cccc(c2)COC/1,"Calcium/calmodulin-dependent protein kinase type 1D (CAMK1D, Homo sapiens, UniProt Q8IU85)",binding,0.1 µM,remaining binding,63%
COc1cc(CNC(=O)c2ccccc2C)cc(Br)c1OC,rep main protease,"enzyme activity, inhibitor, FRET",10 µM,inhibition,92.8%
CNC(=O)[C@@]12C[C@@H]1[C@@H](n1cnc3c(NCc4cccc(Cl)c4)nc(C#Cc4ccc(Cl)s4)nc31)[C@H](O)[C@@H]2O,SLC6A4,"ligand displacement, radioligand",10 µM,inhibition,10%
COc1ccc(C(=O)NCc2cc(O)c(O)c(Br)c2)cc1OC,rep main protease,"enzyme activity, inhibitor, FRET",10 µM,inhibition,74.7%
CCOC(=O)[C@@]12C[C@@H]1[C@@H](n1cnc3c(NCCCCCc4ccccc4)nc(C#Cc4ccc(Cl)s4)nc31)[C@H](O)[C@@H]2O,SLC6A4,"ligand displacement, radioligand","10 µM, cell membranes",inhibition,1%
Cc1cc(O)c(-c2ccc([C@@H](C)CN(C)C)cc2)c2c1[nH]c(=O)c1sccc12,"SRSF protein kinase 2 (SRPK2, Homo sapiens, UniProt P78362)","enzyme activity, inhibitor",0.1 µM,inhibition,-3.6%
O=C(NCc1cc(O)c(O)c(Br)c1)c1cccc(C(F)(F)F)c1,"Replicase polyprotein 1ab, papain-like protease (rep, Porcine epidemic diarrhea virus, UniProt P0C6Y4)","enzyme activity, inhibitor, FRET",10 µM,inhibition,102%
CCCCC(=O)Nc1ccc(-c2ccc3ncn(CCC)c(=O)c3c2)cn1,"Mitogen-activated protein kinase kinase kinase 20 (MAP3K20, Homo sapiens, UniProt Q9NYL2)","binding, competition with immobilised ligand",0.5 µM,remaining binding,54%
OC[C@@]12C[C@@H]1[C@@H](n1cnc3c(Nc4ccccc4)nc(I)nc31)[C@H](O)[C@@H]2O,SLC6A4,"ligand displacement, radioligand",10 µM,inhibition,-22%
